D1 allo mod: D1 dopamine receptor (human) allosteric modulation; HEK293 D1, CRE-luciferase, dopamine EC30 potentiation; actives deviate in either direction; AID 641; B-score at 10 µM; actives 5.9% (n = 58,000); P21728;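 active means luminescence count or its row- and column-corrected plate score outside the 99.7% band of the plate's sample wells, on either side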
PostGolgi yeast: growth inhibition of a yeast mutant, post-Golgi transport screen; actives 0.9% (n = 98,000); inhibition, % at 10 µM; AID 739; post-Golgi transport phenotypic cell assay;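 further: yeast cells grown in 1536-well plates; yeast grown about 18 h at 30C before absorbance read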
E coli WT exp: blocks growth of wild type E. coli BW25113; OD600 absorbance; growth inhibition, % at 100 µM; actives 0.15% (n = 98,000); AID 710;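 active means growth inhibition above about 50% at one test dose, limit read from the data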;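 further: growth measured after 20 h incubation at 37 °C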
PostGolgi ctrl: growth of the yeast control strain, post-Golgi counter-screen. actives 5% (n = 98,000). efflux-deficient yeast background strain, growth absorbance A615, 16 h. inhibition, % at 10 µM. AID 738
tolC growth inh: blocks growth of E. coli BW25113 tolC mutant. AID 573. growth inhibition, % at 10 µM (by protocol). OD615. actives 2.2% (n = 65,000);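 active means growth inhibition at or above a cutoff equal to the mean over every tested compound plus 3 SD, cut at about 60% in these data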;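 further: growth measured after 20 h incubation at 37 °C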
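Test system – E. coli BW25113 ΔtolC::kan, tolC deletion mutant strain · Detection – OD at 615 nm · Buffer or medium – LB with kanamycin 50 µg/mL · Times – 20 h compound exposure of bacteria at 37 °C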
hDAT+cocaine: human DAT dopamine uptake with cocaine, either direction; B-score at 10 µM; AID 449768; actives 1.3% (n = 110,000); Q01959; LLC-PK1 hDAT cells, [14C]-dopamine uptake with cocaine IC80; actives deviate in either direction;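 active means Z score or B-score, a plate-position-corrected score, falls beyond the plate's 99.7% confidence bounds, in either direction; inactive means both scores lie inside the 99.7% bounds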
Target sequence (Q01959 whole entry, looked up): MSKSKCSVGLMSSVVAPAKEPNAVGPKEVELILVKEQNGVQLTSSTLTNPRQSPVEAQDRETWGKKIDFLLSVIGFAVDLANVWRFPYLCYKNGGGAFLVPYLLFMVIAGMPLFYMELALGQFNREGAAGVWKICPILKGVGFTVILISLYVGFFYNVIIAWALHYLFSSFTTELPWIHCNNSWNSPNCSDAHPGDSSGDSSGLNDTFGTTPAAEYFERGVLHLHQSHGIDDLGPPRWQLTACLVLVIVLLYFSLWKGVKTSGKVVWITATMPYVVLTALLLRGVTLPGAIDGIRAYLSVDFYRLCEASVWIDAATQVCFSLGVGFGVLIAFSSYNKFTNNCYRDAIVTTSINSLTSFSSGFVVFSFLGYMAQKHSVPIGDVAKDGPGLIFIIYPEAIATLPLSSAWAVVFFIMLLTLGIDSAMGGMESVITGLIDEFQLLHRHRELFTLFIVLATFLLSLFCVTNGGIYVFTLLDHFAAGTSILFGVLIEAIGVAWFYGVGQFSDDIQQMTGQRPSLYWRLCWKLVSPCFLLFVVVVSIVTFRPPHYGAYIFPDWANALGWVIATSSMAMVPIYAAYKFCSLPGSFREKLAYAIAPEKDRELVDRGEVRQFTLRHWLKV
Each line names hits and unclear results; the compound was inactive in the other large screens. Compounds with a hit are over-represented: about 9.3% of the library has one in this group of screens. Unless noted, no stated cut-off is given here; in the data, active means inhibition above about 30%; inactive means the rest.

CC1(C)N(O)CC(c2cccs2)=[N+]1[O-]	none (no result: D1 allo mod)
Cn1c(C(=O)OC(C(=O)NC2CCCCC2)c2ccncc2)cc2sccc21 (stereo not drawn)	none
CC(C)(C)c1ccc(Cn2nnc3c(=O)[nH]c(C4CCN(C(=O)Cc5cccs5)CC4)nc32)cc1	hDAT+cocaine 3.27
CCOC(=O)CSc1nc2cc(OCC)ccc2cc1C#N	none
CCCCN1CC(O)=C(c2nc3ccccc3[nH]2)C1=N	PostGolgi ctrl 30.1 (no result: hDAT+cocaine)
Nc1cc(Cl)ccc1C(=O)OCC(=O)NC1CCS(=O)(=O)C1 (stereo not drawn)	PostGolgi ctrl 36 (no result: D1 allo mod, tolC growth inh)
CC(C)c1ccccc1NC(=O)c1cccnc1	none (no result: D1 allo mod)
Cc1ccc(SC/C(O)=C(\C#N)c2nc3ccccc3s2)cc1	tolC growth inh 83
O=C(CSC1=NCCS1)N1CCN(c2ccc(Cl)cc2)CC1	hDAT+cocaine 2.6 (no result: D1 allo mod, tolC growth inh)
O=C(CCC1CCCCC1)N1CCN(Cc2ccc3c(c2)OCO3)CC1	PostGolgi yeast 73.3, PostGolgi ctrl 38.3
CCOC(=O)C[C@H]1c2cc(F)ccc2S(=O)(=O)N1c1cccc(OC)c1	none (no result: D1 allo mod, PostGolgi yeast, E coli WT exp, PostGolgi ctrl, tolC growth inh)
COc1ccc(-c2noc(CCC(=O)N(C)c3cccc(C)c3)n2)cc1	tolC growth inh 67.6
COC(=O)C[C@H]1c2cc(C(F)(F)F)ccc2S(=O)(=O)N1C1CCCC1	none (no result: D1 allo mod, PostGolgi yeast, E coli WT exp, PostGolgi ctrl, tolC growth inh)
COC(=O)C1=C(CSc2nc3ccccc3o2)NC(=O)NC1c1cc(C)ccc1C (stereo not drawn)	PostGolgi ctrl 49, tolC growth inh 86
COc1ccc(Cl)c(Cn2c(NCCCO)nc3c2c(=O)n(C)c(=O)n3C)c1	none
COc1ccc(-c2cc(-c3ccccc3O)[nH]n2)cc1	none (no result: D1 allo mod, tolC growth inh)
Cc1cc(C(=O)CSc2nc3ccccc3[nH]2)c(C)n1C	D1 allo mod -2.87
CC(=O)OCC(CCn1cnc2cnc(N)nc21)COC(C)=O	none (no result: D1 allo mod, PostGolgi yeast, E coli WT exp, PostGolgi ctrl, tolC growth inh)
COc1cc2c(cc1OC)CN(CC(=O)Nc1ccc(C#N)cc1)CC2	none (no result: D1 allo mod, tolC growth inh)
CN(C)CCCN1C(=O)C(O)=C(C(=O)c2cccs2)C1c1ccccn1 (stereo not drawn)	none (no result: PostGolgi yeast, E coli WT exp, PostGolgi ctrl, hDAT+cocaine)
CCOC(=O)CSc1nc2cc(C(=O)NCc3ccco3)ccc2c(=O)n1C1CCCCC1	PostGolgi ctrl 45.2
Fc1cccc(-c2cc3nc4c(c(NCc5ccco5)n3n2)CCCC4)c1	PostGolgi ctrl 49 (no result: D1 allo mod, tolC growth inh)
COc1cccc(C(=O)CSc2nnnn2C2CCCCC2)c1	none (no result: D1 allo mod, tolC growth inh)
COc1ccc(CONS(=O)(=O)c2ccc(NC(C)=O)cc2)cc1Cl	none (no result: D1 allo mod, tolC growth inh)
Cc1cc2n(n1)C(c1cn(-c3ccccc3)nc1C)Nc1c(C)cccc1-2 (stereo not drawn)	none (no result: D1 allo mod, PostGolgi yeast, E coli WT exp, PostGolgi ctrl, tolC growth inh)
CCOC(=O)C1CCN(c2nc(C)nc3c2oc2ccccc23)CC1	PostGolgi ctrl 36.4 (no result: D1 allo mod)
COc1ccc(CN2C(=O)c3cccnc3C2Nc2ccc(C)cc2)cc1 (stereo not drawn)	none (no result: D1 allo mod, tolC growth inh)
Cc1[nH]c2ccccc2c1/C=C(\C#N)S(=O)(=O)c1ccccc1	none (no result: D1 allo mod, tolC growth inh)
COc1ccc(C2NC3=C(CCC3)C3(C#N)C4(N=C(N)C23C#N)OCCO4)cc1 (stereo not drawn)	D1 allo mod -3.5
CCCc1nc2ccccc2c(C(=O)OCC(=O)NCc2ccco2)c1CC	none (no result: D1 allo mod, tolC growth inh)
COc1ccc(C2CC(c3ccccc3)Nc3nc(NC(=O)c4ccco4)nn32)cc1 (stereo not drawn)	none
Cc1csc(=Nc2ccc(S(=O)(=O)N3CCOCC3)cc2)n1Cc1ccco1	PostGolgi ctrl 44
O=C(Nc1ccc(N2CCN(C(=O)c3ccco3)CC2)c(Cl)c1)c1cc2ccccc2o1	none (no result: hDAT+cocaine)
CC(C)c1cc(Br)ccc1OCCCN1C(=O)NC(C)(C)C1=O	PostGolgi ctrl 38 (no result: D1 allo mod, tolC growth inh)
N#C/C(=C\c1ccc(O)c(O)c1)S(=O)(=O)c1ccccc1	hDAT+cocaine -2.6
C=CC1=C2C=C(C3CC3)N(CCCN(CC)CC)C=C2C(=O)C(C)(OC(=O)c2ccco2)C1=O (stereo not drawn)	none (no result: D1 allo mod, PostGolgi yeast, E coli WT exp, PostGolgi ctrl, tolC growth inh)
Cc1ccc(C(=O)CC2(O)C(=O)N(CCc3ccccc3)c3ccc(Br)cc32)o1 (stereo not drawn)	PostGolgi yeast 31
C=CCNc1cc(C)oc(=O)c1C(=O)CCC	none (no result: D1 allo mod, tolC growth inh)

Compound activity from PubChem.
